# Results as given in the EternaBench riboswitch data.
# System: MS2 coat protein
# Assay: apparent Kd, MS2 coat protein; higher = weaker binding; RNA-MaP array; FMN 200 µM where present
# Summary of the method: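 Each design was made on Illumina sequencing-chip clusters by stalled E. coli RNA polymerase and titrated with SNAP-549-labelled MS2 coat protein from 0.7 or 1.5 nM, doubling to 3 µM, in the absence and then the presence of constant ligand. The buffer was 100 mM Tris-HCl pH 7.5, 80 mM KCl, 4 mM MgCl2, BSA, DTT, yeast tRNA and Tween-20. The apparent Kd is the median of filtered per-cluster fits of binding curves, with green signal normalised to red-channel RNA signal and control-cluster median Fmax.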
# [1] = designed as: OFF switch for flavin mononucleotide, no ligand
# [2] = ligand present: flavin mononucleotide, designed as: OFF switch for flavin mononucleotide
# [3] = designed as: ON switch for flavin mononucleotide, no ligand
# [4] = ligand present: flavin mononucleotide, designed as: ON switch for flavin mononucleotide
Sequence,apparent Kd [1] [nM],apparent Kd [2] [nM],apparent Kd [3] [nM],apparent Kd [4] [nM]
AAUAUGUGAGGAUAUAUCCACCGCGUAGGCGCGCGGUGACAAUAGAAGGUACAUGAGGAUCACCCAUGUAGGGA,51.5,31.5,–,–
AAUAUUUAUUGAGGAUAUUCAUACACUGUAUACGGAGAAGGCAAACAAUCAUGAGGACAUGAGGAUCACCCAUGUUGUGACCAU,–,–,19.8,14.3
AAUCCACAUGAGGAUCACCCAUGUGAGGAUAUGAUACUAUGUACUUCGGUACAUAGUAUCAGAAGGCACGGAUC,33.2,50.4,–,–
AAUCCACAUGAGGAUCACCCAUGUGAGGAUAUGAUACUAUGUACUUCGGUACAUAGUAUCAGAAGGCAUAUGAA,25.3,30.4,–,–
AAUCGCGGUCGAAAGCGGUUGCAUGAGGAUAUCCUGAGACAUGAGGAUCACCCAUGUAGACUGCAGGAGAAGGCAUGGAAAGAA,–,–,244,21.1
AAUCGGGAGCAGAAGGCAUGUAAUAAAACAUGAGGAUCACCCAUGUAGUUAAGGCGAAAGCCGCAUGAGGAUAUGCUCCCGUAA,–,–,5.39,4.99
AAUCGUAGAACGAUCACUACCAGUCAGGAUAUACAUGAGGAUCACCCAUGUCGUGUCGACAGCAUGUAGAAGGGACGGUUAUAU,27.1,66,–,–
AAUGAGACCGCAGGAUAUCCACAUGAGGAUCACCCAUGUUCUCAGGUCGGAAGCACGACCUGCGAGGAGAAGGGCGACCUCAUA,–,–,715,36.5
AAUGAUUCAGGAUAUACAUGAGGAUCACCCAUGUUGGUGUCCCUCCCAAAGUUGCAGUGUAGAAGGGAGUCCCG,131,137,–,–
AAUGGGCAGCAGAAGGCAUGUCAAUGGACAUGAGGAUCACCCAUGUAGUAUAGCCGAAAGGCACAUGAGGAUAUGCUGCCCUAA,–,–,47.2,6.74
AAUGUUUGAUUCCACCUAUACAUGAGGAUCACCCAUGUUAUCGAGGAUAUGCAUUAGAGUGUUUAGCAGAAGGCGAUGUAAUUG,8.34,23,–,–
AAUUAAUUAAUACAUGAGGAUCACCCAUGUAAUUAUUAGAUCUAGGAUAUCAGCUCGAUUAGAGCUGAGAAGGAGAUCACAUGU,–,–,18.5,14.8
AAUUAGGUCACAGGAUAUACUACUUCCAAUGCUGUAGAAGGGUGACACAUUCUUUGCUGACAUGAGGAUCACCCAUGUAACCAC,–,–,231,41
AAUUAUUUACAGAAGGAGUAAGAUUAUGUAUUACUAGGAUAUGUUCACAUGAGGAUCACCCAUGUCAUUGUAGGUUUUUUAUGU,12,9.95,–,–
AAUUAUUUAUGAGGAUAUUGUGGUGAAACACCACAAGAAGGCAUGAUACACAUGAGGAUCACCCAUGUGAGCCUUAUGCAUAUA,20.3,115,–,–
AAUUAUUUUUGAGGAUAUCGUGGUGAAACACCACGAGAAGGCGAGAUACACAUGAGGAUCACCCAUGUGAGCCUGAUGCUUAUG,16.1,14.4,–,–
AAUUAUUUUUGAGGAUAUGGUAGUGAAACACUACCAGAAGGCGGAAUAAACAUGAGGAUCACCCAUGUGAGCCUGAUGCUUAUG,22,42.6,–,–
AAUUCACAUGAGGAUCACCCAUGUCAGGAUAUGGUUACGCGGGUUUCGGUGCGUGUGGCCAGAAGGGACAGCUA,65,80.5,–,–
AAUUCACAUGAGGAUCACCCAUGUCAGGAUAUGGUUUCGCGGGUUUCGGUGCGUGAGGCCAGAAGGGACAGCUA,53.3,72.4,–,–
AAUUCUUGUGAAGGAUAUACGGCGGGUCGCGCAGUAGAAGGUCACAUGAGGAUCACCCAUGUCGACAAUGCGCAGUAUCGACAA,72,164,–,–
AAUUGACACGUAGGAUAUCGAUCUAUAUUAACACGAGAAGGACGUACAUGAGGAUCACCCAUGUUUAAUGGAGUAGAUAAGUUG,112,257,–,–
ACAAAACAUGUAGGAUAUCGAUUGCGUCGCGAUCGAGAAGGACAAGAGGGUCACCCUUGUACAUGAGGAUCACCCAUGUCAUGU,202,149,–,–
ACAAAGCAUGUAGGAUAUCCAUUGCGUCGCGAUGGAGAAGGACAACACACAUGAGGAUCACCCAUGUGAUCACCCAUGUCAUGU,866,1210,–,–
ACAAGAUCAGGAUAUACAUGAGGAUCACCCAUGUAUAUCAAAAAGGGACUUUCUUAAUGUAGAAGGGAUCAUGU,14,12.7,–,–
ACAAGAUCAGGAUAUACAUGAGGAUCACCCAUGUAUAUCAAAAAGGGACUUUCUUAAUGUAGAAGGGAUCUUGU,13.3,12.8,–,–
ACAAGAUCAGGAUAUACAUGAGGAUCACCCAUGUUAAUCCAAAAGGGACUUUCUUUAUGUAGAAGGGAUCUUGU,31.2,85.5,–,–
ACAAGCUCACAUGAGGAUCACCCAUGUGGUCGCUAAUAUACCAGAAGGGUGGGUCCUAAUGAUGUACAGGAUAUGGAGUAGGCG,–,–,196,62
ACAAGUUCACAUGAGGAUCACCCAUGUGGUCGCUAAUAUACCAGAAGGGUGGGUCCUAAUGAUGUACAGGAUAUGGAGUAGGCG,–,–,198,81.7

Sequence,apparent Kd [1] [nM],apparent Kd [2] [nM],apparent Kd [3] [nM],apparent Kd [4] [nM]
ACAAUGUGGUAAGGAUAUCCAAUGGCAUCCCUAGGAGAAGGUAUCACAUGAGGAUCACCCAUGUGAAGGAUGGGUUAUCGCAAA,223,121,–,–
ACACGGAAGUCAGGAUAUGUAUCAGCACGAUUGUUACAUGAGGAUCACCCAUGUUUCACGGGCCAACAGAAGGGACAGGGUGGC,–,–,23.6,7.82
ACAGUAUAUGUAGGAUAUCAUUGGCUAGGUAGGUGAGAAGGGCAUAGUACAUGAGGAUCACCCAUGUGUUGGUCCUCGCAGAAA,634,380,–,–
ACAUAAUACGAGAAGGGAGUACAUGAGGAUCACCCAUGUGCUCAGAUGUACUCAGGAUAUCGGCUGACGCAAGGUUCAGGGAAU,10.9,128,–,–
ACAUACAUUCGAGGAUAUCAGUGAACAUAUUAUUGAGAAGGCGAUAUUAUUUUUAAUCUUAUUUACAUGAGGAUCACCCAUGUU,–,–,22.6,19.6
ACAUGAGAUUUAGGAUAUAUAGUACCUACAUGUGACAUGAGGAUCACCCAUGUGGUAAGUAUGACAUAGAAGGAAAAGAUAUGU,–,–,66,67
ACAUGAGGAUCACCCAUGUAGAUACUAGAAGGGUAAGACUAGUAGUUACAUGACGACCAAGCAUUACAGGAUAUAGGAAUUGGA,–,–,81.2,39.2
ACAUGAGGAUCACCCAUGUAUACAUAGGAUAUUGAGGAUCAGGGAUGUUUUACAGGAUAUGUCUACGAGAAGGAUGCAAGUACA,–,–,33.5,28.6
ACAUGAGGAUCACCCAUGUGAUGAUCUCCCAUGUUAUAUUUCAGAAGGCUCGUGUGUUUGAUGAGAGAGGAUAUGGAAUAUACG,377,258,–,–
ACAUGAGGAUCACCCAUGUGUGCAUAGGAUAUUGAGGAUUAGGGAUAUUAUUAUGGAUUUGCCCACAAGAAGGAUGAAAGUGUU,–,–,17.8,15.7
ACAUGAGGAUCACCCAUGUUAAAUUAGGAUAUUUGACUGCACAUGAGGUUCACCCAUGUUCUACCGAAGAAGGGAUAAAUAAUU,–,–,49,50
ACAUGAGGAUCACCCAUGUUAUCAGGGACUUCAAUUAUUUGUAGAAGGCUGUUUUCUUGUUAGUCAGAGGAUAUACAAUUAAAU,12.7,14.2,–,–
ACAUGAGGAUCACCCAUGUUUUCAGGGACUUCAAUUAUUUGUAGAAGGAUGUUUACUUGUUAGUCAUAGGAUAUACAAUUAAAU,12.2,12.9,–,–
ACAUGAGGCGCAGGAUAUGCAACAUGAUGAGUAGCAGAAGGGUGACAACAUGAGGAUCACCCAUGUAACAUGAGGAUCACCCAU,28.3,33.3,–,–
ACAUGAUCAGGAUAUACAUGAGGAUCACCCAUGUAUUUCAAAAAGGGACUUUCUUAAUGUAGAAGGGAUCUUGU,14.7,33.8,–,–
ACAUGAUCAGGAUAUACAUGAGGAUCACCCAUGUUUAUCAAAAAAAGGCUUUCAUCAUGUAGAAGGGAUCUUGU,20.4,65.7,–,–
ACAUGCAUAGCGAUAUGAUCGAGAGAUCAUGUCGCAAAAUUUAGAAGGACAUGAGGAUCACCCAUGUAGGAUAUGGGAGCAUGA,–,–,43.8,12.9
ACAUUAAGUGCAGGAUAUGCCAACCUGGGUUCGGUAGAAGGGCACAUGAGGAUCACCCAUGUAGCGGUGGGUUGGGCCAAGGUU,13.3,35.6,–,–
ACAUUGCGAGGAUAUACAUGAGGAUCACCCAUGUGGUGGCAGAUACGGUAGGACUAGUGUAGAAGGUGUCAUGG,490,397,–,–
ACCAAUCACAUAGGAUAUAGAAUAUUAAAUUUUUACAUGAGGAUCACCCAUGUUUUAUUGGGAUACUAGAAGGAUGAGUAAUAA,–,–,113,108
ACCAUAAACAUAGGAUAUAGAAUAAGAACUACUUACAUGAGGAUCACCCAUGUUAUAUUUGGGUACUAGAAGGAUGAGUGUUAA,–,–,387,259
ACCAUUUACUAAUUGUCUAUACAUGAGGAUCACCCAUGUUAUGAGGAUAUCGUCGUGAAACACGACGAGAAGGCAUAGCAUUCG,67.2,229,–,–
ACCGGAGCAGGAUAUACAUGAGGAUCACCCAUGUGAGCCACACAGCUACUAUAUGCAAGUAGAAGGGCUCGGGU,74.2,120,–,–
ACCGUAUGAACAUGAGGAUCACCCAUGUAACCGAUAACGAAUGAGGAUAUCGAUAGCAAAGCUAUCGAGAAGGCAUGGGACGGU,–,–,224,43.9
ACCUCACACGUCAGGAUAUGCCUGCGGAUAUGCGGGUAGAAGGGACAUGAGGAUCACCCAUGUCUUUCGUGAUU,15.8,21.1,–,–
ACCUCACAUGAGGAUCACCCAUGUUAGGAUAUCUCGAUGCUCCACGGGCGGUAGCAUCAGAGAAGGAACGUGCU,23.9,21.5,–,–
ACCUGGACCACAGGAUAUCCCAAUGUUUUACAGGGAGAAGGGUGAGAGUAUGACAUGAGGAUCACCCAUGUUGUCCAGGCGGAA,–,–,442,191
